# Calls of active or inactive are those of the source. No cut-off for these calls is given here.
# Key:
# [1] = molecular target: T1, Serine/threonine-protein kinase TAO2 (Homo sapiens) (UniProt Q9UL54); experiment: Inhibition of TAOK2 in human U2OS cells assessed as inhibition of cellular autophagy measured as GFP-LC3 accumulation at 50 uM after 24 hrs by flow cytometric analysis; type: cell-based
# T1 sequence (whole entry): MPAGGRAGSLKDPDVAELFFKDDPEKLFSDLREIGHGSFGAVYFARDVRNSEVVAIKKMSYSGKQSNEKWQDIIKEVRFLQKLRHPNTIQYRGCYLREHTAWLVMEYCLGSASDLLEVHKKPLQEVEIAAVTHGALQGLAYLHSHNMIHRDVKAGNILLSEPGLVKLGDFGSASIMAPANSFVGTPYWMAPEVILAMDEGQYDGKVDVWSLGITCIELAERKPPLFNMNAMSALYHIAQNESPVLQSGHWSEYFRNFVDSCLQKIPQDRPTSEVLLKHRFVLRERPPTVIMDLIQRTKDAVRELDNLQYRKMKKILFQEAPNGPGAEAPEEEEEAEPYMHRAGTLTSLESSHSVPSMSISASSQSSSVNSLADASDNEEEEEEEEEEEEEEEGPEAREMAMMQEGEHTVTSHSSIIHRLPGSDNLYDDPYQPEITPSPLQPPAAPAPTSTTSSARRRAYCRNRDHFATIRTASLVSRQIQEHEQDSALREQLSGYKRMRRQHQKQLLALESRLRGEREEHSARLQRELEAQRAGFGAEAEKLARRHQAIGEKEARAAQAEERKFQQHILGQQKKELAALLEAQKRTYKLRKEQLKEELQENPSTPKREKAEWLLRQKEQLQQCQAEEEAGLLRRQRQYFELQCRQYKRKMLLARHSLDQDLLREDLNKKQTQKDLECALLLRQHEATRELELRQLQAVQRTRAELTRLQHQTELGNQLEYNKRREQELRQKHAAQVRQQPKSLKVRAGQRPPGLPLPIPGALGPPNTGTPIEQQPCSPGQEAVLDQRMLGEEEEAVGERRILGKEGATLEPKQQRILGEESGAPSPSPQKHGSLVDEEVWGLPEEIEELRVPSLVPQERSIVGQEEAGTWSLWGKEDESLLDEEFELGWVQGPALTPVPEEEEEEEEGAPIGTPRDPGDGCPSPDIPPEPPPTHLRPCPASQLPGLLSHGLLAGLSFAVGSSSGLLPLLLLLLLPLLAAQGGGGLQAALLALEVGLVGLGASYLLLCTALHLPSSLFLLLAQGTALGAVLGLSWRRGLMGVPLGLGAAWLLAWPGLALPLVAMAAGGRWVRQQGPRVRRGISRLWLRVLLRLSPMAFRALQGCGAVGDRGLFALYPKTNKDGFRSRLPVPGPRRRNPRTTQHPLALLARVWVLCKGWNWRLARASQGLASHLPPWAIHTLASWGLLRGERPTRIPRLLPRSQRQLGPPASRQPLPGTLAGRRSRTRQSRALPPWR
# Procedure, shortened: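 U2OS cells stably expressing GFP–LC3 were exposed to compound at 50 µM in the medium for 24 h. GFP fluorescence was read by flow cytometry. The median value from 20,000 cells per condition was normalized to DMSO vehicle within each experiment. Data are mean + SD of >2 independent experiments, compared with vehicle by unpaired t test.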
# [2] = molecular target: T2, Interleukin-1 receptor-associated kinase 4 (Homo sapiens) (UniProt Q9NWZ3); experiment: Inhibition of human IRAK4; conditions: concentration not given here
# T2 sequence (whole entry): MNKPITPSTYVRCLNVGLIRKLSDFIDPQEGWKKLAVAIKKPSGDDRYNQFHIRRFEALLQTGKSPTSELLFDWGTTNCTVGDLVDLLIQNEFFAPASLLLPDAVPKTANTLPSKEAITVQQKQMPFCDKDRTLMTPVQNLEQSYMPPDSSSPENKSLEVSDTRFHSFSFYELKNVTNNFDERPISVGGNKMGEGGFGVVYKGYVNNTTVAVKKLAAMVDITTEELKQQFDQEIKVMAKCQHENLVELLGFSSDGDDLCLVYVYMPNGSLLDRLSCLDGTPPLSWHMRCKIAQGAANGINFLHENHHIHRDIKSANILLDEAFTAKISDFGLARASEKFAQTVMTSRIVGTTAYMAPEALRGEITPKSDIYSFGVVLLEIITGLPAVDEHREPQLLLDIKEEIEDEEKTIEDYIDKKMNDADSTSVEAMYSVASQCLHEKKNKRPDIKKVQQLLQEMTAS
# [3] = molecular target: T1, Serine/threonine-protein kinase TAO2 (Homo sapiens); experiment: Inhibition of human TAO2; conditions: concentration not given here
# [4] = molecular target: RAF proto-oncogene serine/threonine-protein kinase (Homo sapiens) (UniProt P04049); experiment: Inhibition of human RAF-1; conditions: concentration not given here
# [5] = molecular target: T1, Serine/threonine-protein kinase TAO2 (Homo sapiens); experiment: Inhibition of TAOK2 in human U2OS cells assessed as inhibition of cellular autophagy measured as P62 accumulation at 50 uM after 24 hrs by western blot analysis; type: cell-based
# Procedure, shortened: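 GFP–LC3-expressing U2OS cells were treated for 24 h with compound at 50 µM or with DMSO alone. p62 (SQSTM1) abundance was then assessed by Western blotting as a readout of autophagic degradation.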
# [6] = molecular target: Mitogen-activated protein kinase 8 (Homo sapiens) (UniProt P45983); experiment: Inhibition of human JNK1; conditions: concentration not given here
# [7] = molecular target: Glycogen synthase kinase-3 beta (Homo sapiens) (UniProt P49841); experiment: Inhibition of human GSK3beta; conditions: concentration not given here
# [8] = molecular target: Cyclin-dependent kinase 1 (Homo sapiens) (UniProt P06493); experiment: Inhibition of human CDK1; conditions: concentration not given here
# Chain of Cyclin-dependent kinase 1 (Homo sapiens) (P06493 whole entry, looked up): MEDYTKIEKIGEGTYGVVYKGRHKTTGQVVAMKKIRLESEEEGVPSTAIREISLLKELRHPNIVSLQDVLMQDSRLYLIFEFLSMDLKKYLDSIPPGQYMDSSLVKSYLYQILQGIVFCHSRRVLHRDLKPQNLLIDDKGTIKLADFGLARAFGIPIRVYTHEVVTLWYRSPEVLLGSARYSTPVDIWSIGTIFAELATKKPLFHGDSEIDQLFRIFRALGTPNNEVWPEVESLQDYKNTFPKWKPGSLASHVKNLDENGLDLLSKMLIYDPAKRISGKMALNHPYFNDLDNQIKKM
# Chain of RAF proto-oncogene serine/threonine-protein kinase (Homo sapiens) (P04049 whole entry): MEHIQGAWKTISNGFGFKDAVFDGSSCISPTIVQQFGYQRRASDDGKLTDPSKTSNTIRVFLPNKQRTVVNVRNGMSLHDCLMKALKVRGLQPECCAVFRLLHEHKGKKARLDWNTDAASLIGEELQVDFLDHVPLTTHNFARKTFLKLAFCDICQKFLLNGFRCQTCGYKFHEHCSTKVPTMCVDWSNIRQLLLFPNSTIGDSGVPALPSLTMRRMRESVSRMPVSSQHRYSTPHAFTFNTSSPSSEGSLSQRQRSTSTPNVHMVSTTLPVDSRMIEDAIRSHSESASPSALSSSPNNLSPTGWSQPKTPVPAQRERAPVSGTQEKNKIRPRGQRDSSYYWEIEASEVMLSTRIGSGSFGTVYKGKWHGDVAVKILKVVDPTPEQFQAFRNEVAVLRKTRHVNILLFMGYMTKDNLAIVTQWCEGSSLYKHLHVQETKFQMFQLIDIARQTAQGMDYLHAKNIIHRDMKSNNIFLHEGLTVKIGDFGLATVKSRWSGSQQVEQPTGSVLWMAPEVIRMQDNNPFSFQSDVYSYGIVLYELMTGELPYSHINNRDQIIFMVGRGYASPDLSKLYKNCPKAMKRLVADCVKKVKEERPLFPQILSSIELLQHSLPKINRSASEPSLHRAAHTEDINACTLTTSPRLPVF
# Chain of Mitogen-activated protein kinase 8 (Homo sapiens) (P45983 whole entry): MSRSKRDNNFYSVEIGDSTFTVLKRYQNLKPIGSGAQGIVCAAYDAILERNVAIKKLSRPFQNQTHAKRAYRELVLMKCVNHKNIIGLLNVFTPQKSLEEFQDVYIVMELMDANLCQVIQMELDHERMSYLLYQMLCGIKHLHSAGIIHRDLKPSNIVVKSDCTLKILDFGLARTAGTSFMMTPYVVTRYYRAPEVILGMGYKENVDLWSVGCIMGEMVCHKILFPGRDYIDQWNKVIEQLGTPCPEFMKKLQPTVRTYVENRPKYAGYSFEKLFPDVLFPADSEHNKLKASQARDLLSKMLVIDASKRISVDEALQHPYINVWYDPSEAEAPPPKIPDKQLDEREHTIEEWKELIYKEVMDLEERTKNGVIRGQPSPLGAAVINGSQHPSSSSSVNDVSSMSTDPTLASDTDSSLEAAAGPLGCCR
# Chain of Glycogen synthase kinase-3 beta (Homo sapiens) (P49841 whole entry, looked up): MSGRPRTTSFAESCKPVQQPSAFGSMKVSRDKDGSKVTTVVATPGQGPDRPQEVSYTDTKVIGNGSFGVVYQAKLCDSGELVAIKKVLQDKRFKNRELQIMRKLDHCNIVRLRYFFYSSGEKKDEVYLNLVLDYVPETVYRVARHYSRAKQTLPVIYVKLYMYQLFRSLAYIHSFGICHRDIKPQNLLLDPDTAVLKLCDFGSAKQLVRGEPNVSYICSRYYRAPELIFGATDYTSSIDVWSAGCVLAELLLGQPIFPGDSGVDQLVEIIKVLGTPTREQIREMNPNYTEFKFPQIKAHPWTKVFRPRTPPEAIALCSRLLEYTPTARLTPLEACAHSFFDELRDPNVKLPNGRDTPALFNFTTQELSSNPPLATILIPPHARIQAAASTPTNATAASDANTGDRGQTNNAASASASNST
SMILES,inhibition [1],inhibition [3],inhibition [5],also measured
Cc1ccc(NCCCC(=O)N/N=C/c2cc(Br)cc(Br)c2O)cc1,Active,,,
O=C(O)c1cc(-c2ccc(-c3ccccc3[N+](=O)[O-])o2)nc2ccc3ccccc3c12,Active,,,
CCC(=O)Nc1nc(C)c(-c2csc(Nc3cc(OC)ccc3OC)n2)s1,Active,> 50%,inactive,inhibition [2]: > 50%; inhibition [4]: > 50%; inhibition [6]: > 50%; inhibition [7]: > 50%; inhibition [8]: > 50%
c1cc2[nH]c3c(c2c2nonc12)CCCC3,Active,,,
CCOCCCn1c(=S)[nH]c2cc(C(=O)NCC3COc4ccccc4O3)ccc2c1=O (stereo not given),Active,> 50%,Active,
CS(=O)(=O)c1ccc2nc(NC(=O)CCCOc3ccc(Cl)cc3)sc2c1,Active,> 50%,Active,
Cc1ccc(C(=O)CSc2nnc(-c3ccncc3)[nH]2)c(C)c1,Active,,,
O=C(NCC1COc2ccccc2O1)c1ccc(NC(=O)c2ccco2)cc1 (stereo not given),Active,,Active,
